Compound activity (PubChem)
AF4-AF9 inh: blocks AF4 peptide binding to human AF9; inhibition, % at 10 µM; actives 0.47% (n = 350,000); AlphaScreen, biotin-AF4 peptide binding to FLAG-AF9; AID 651704;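 active = every replicate reaching a set inhibition limit, whatever the replicate mean, cut at about 25% in these data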
Target sequence (P42568 whole entry, looked up): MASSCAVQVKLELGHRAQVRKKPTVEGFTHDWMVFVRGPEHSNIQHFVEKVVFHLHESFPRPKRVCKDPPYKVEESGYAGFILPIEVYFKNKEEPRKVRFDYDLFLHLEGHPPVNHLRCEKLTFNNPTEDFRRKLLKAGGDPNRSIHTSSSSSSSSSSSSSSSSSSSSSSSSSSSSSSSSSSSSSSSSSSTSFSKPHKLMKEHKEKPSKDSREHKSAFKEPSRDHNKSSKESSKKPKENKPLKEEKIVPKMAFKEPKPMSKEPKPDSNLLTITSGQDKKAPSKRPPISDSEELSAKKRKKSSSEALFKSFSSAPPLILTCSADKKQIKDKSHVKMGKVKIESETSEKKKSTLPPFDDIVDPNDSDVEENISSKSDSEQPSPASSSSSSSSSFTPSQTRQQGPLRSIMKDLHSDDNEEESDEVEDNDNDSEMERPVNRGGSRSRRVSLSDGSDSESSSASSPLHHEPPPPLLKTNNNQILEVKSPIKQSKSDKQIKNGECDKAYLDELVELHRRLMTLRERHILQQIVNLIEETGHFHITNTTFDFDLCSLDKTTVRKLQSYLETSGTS
ERAP1 HTS inh: inhibitors of human ERAP1 aminopeptidase; Q9NZ08; recombinant ERAP1, Leu-AMC fluorescence, 60 min; inhibition, % at 10.7 µM; actives 0.15% (n = 340,000); AID 652197;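 active = mean replicate inhibition of at least 30%, or all replicates individually reaching that 30% level; inactive = mean below 30% and not every replicate reaching it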
Ecoli rRNA inh: selective bacterial rRNA inhibition in E. coli; E. coli WT GFP vs humanized-ribosome RFP mutants, fluorescence, 24 h; hits give low values; DMSO median 0, no signal -100; GFP signal change (wild-type ribosome), % (no concentration beside the values); AID 720706; actives 1.6% (n = 350,000);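 active = significant combined selectivity score with lowered wild-type GFP, culture density cut under 30%, mutant RFP and density less affected; inactive = any of these conditions unmet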
E-sel inducer: E-selectin induction on HUVECs; P16581; HUVEC E-selectin immunofluorescence imaging; normalized: neutral wells 0, TNF-alpha wells 100; activation, % at 7.58 µM; actives 0.37% (n = 260,000);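 active = mean E-selectin-positive cell signal at least 10% of the positive control, reached in at least 60% of replicates, without over 20% cell loss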
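Test system: HUVEC | Signal: Immunofluorescence imaging | Read-out: Percent E-selectin-positive cells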
SIRT5 inh: inhibitors of human sirtuin-5 desuccinylase | inhibition, % at 15 µM | actives 1.1% (n = 330,000) | Q9NXA8 | Purified SirT5, succinyl-peptide AMC, trypsin-coupled fluorescence; in the data active = inhibition above about 15%
S100A4 MyoIIA: inhibitors of human S100A4 binding to myosin IIA peptide. S100A4/TAMRA-MyoIIA peptide fluorescence polarization. inhibition, % at 10.7 µM. actives 0.14% (n = 360,000);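 active = mean inhibition of at least 70% across replicates, with every replicate also reaching that level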
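Material: human S100A4 monomer with TAMRA-labelled myosin IIA peptide; buffer or medium: HEPES pH 7.2 with CaCl2, KCl, NaCl, DTT, Triton; compound dosing: one concentration per compound; schedule: 5 min incubation before reading; benchmarks: neutral control DMSO, positive control TFP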
A number is an active result; 0 = inactive; ? = inconclusive; - = no result shown; ! = not active in a repeat. Shown are actives, neighbours in structure and some others; about 3.4% of the full set was active somewhere.

SMILES	AF4-AF9 inh	ERAP1 HTS inh	Ecoli rRNA inh	E-sel inducer	SIRT5 inh	S100A4 MyoIIA
Cc1ccc(C)c(S(=O)(=O)N2CCCCC2CCNC(=O)C(=O)NCc2ccccn2)c1 (centres undefined)	0	0	0	0	0	0
Cc1ccccc1N(CC(=O)NC1CCCCC1)C(=O)CNC(=O)c1cccs1	0	0	0	44.9	0	0
CC(=O)N1CCC(C(=O)NCCOc2cccc(C)c2)CC1	26.4	0	0	0	0	0
CC(=O)OC1CC(c2cc(C(C)(C)C)c(O)c(C(C)(C)C)c2)=NO1 (centres undefined)	0	0	-21	0	0	0
O=C(CNCc1cccs1)Nc1ccc(S(=O)(=O)N2CCCCC2)cc1	0	0	0	-	0	0
CCCNC(=O)Nc1ccc2c(c1)C(=O)N(C)C[C@@H](OC)[C@H](C)CN(Cc1cccnc1)[C@@H](C)CO2	0	0	0	0	0	0
C[C@H]1CN([C@@H](C)CO)C(=O)c2ccccc2-c2ccccc2CO[C@@H]1CN(C)Cc1cccc(C(F)(F)F)c1	0	0	0	0	19	0
CCNC(=O)CCSc1nnc(-c2ccncc2)o1	0	0	0	0	20.2	0
O=C(N/N=C/c1ccncc1)NC1CCCCC1	0	0	0	-	0	0
O=C(O)c1ccc(COc2ccc3ccccc3c2)o1	0	-	-17	0	0	0
CCCN1C[C@H](C)[C@@H](OC)CN(C)C(=O)c2ccc(NC(=O)CC)cc2OC[C@H]1C	-	-	0	0	-	-
COc1ccc(Cl)cc1C(Nc1cccnc1)c1ccc2cccnc2c1O (centres undefined)	26	0	-23	-	0	0
Nc1cc(-c2ccc(Cl)cc2)nn1-c1ccccc1	0	0	0	0	0	0
CCN1CCCC1CNC(=O)c1ccc2c(c1)NC(=O)/C(=C\c1ccc(OC)c(OC)c1)S2 (centres undefined)	40.0	0	0	-	0	0
Cc1ccc(S(=O)(=O)N(C)C)cc1NC(=O)COc1ccc(-c2nnco2)cc1	0	0	0	0	0	0
CN(C)CCn1c(=O)n(Cc2ccccc2)c(=O)c2c3c(sc21)CCCCC3	26.0	0	0	-	0	0
N#Cc1ccc(C(=O)N2CCC3CC2c2cc(-c4ccccc4)ccc23)cc1 (centres undefined)	0	0	0	0	0	0
Cc1noc(C)c1S(=O)(=O)Nc1ccc2c(c1)C(=O)N([C@@H](C)CO)C[C@@H](C)[C@@H](CN(C)Cc1ccc(C(F)(F)F)cc1)OCCCC[C@@H](C)O2	0	0	0	0	27	0
COc1ccc(S(=O)(=O)N(C)C[C@@H]2OCCCC[C@@H](C)Oc3ccc(NC(=O)NC4CCCCC4)cc3C(=O)N([C@H](C)CO)C[C@H]2C)cc1	0	0	0	-	0	0
COc1ccc(NC(=O)N(C)C[C@@H]2Oc3ccc(NC(=O)NC(C)C)cc3CC(=O)N([C@@H](C)CO)C[C@H]2C)cc1	0	0	0	0	0	0
CCCCCCCCCCC(C(=O)O)C1(C(=O)O)CCC(=O)O1 (centres undefined)	0	38	-	-	0	0
CCCC(=O)NC(c1cccs1)c1cc([N+](=O)[O-])c2cccnc2c1O (centres undefined)	0	0	0	0	0	0
C[C@@H]1CN([C@H](C)CO)C(=O)c2cc(C3=CCCC3)cnc2O[C@H]1CN(C)C(=O)Nc1ccccc1	0	0	0	49	0	0
COc1ccc(/C=C/C(=O)NC(=S)Nc2cc([N+](=O)[O-])ccc2O)cc1OC	0	0	-17	0	0	0
Cc1ccc2nc(N(CCCN(C)C)C(=O)c3ccco3)sc2c1	0	-	0	0	0	0
SMILES	AF4-AF9 inh	ERAP1 HTS inh	Ecoli rRNA inh	E-sel inducer	SIRT5 inh	S100A4 MyoIIA
COc1ccccc1S(=O)(=O)N[C@@H]1C=C[C@H](CC(=O)NCc2cc(F)cc(F)c2)O[C@@H]1CO	0	0	0	0	0	0
COc1ccc(NC(=O)N(C)C[C@H]2Oc3cc(C#CCC(C)C)ccc3S(=O)(=O)N([C@H](C)CO)C[C@H]2C)cc1	0	0	0	0	25.4	0
CCNC(=O)C[C@@H]1CC[C@H]2[C@@H](COc3ccc(NC(=O)Nc4ccc(F)cc4)cc3C(=O)N2C)O1	0	0	0	84	0	0
C(=N\Nc1nc(Nc2ccccc2)nc(N2CCCCC2)n1)/c1ccco1	?	0	-38.2	-	0	0
C[C@@H]1CN([C@H](C)CO)C(=O)Cc2cc(NS(=O)(=O)c3ccc(F)cc3)ccc2O[C@@H]1CN(C)S(=O)(=O)c1cccs1	0	0	0	0	0	0
CC(=O)N(C1=C(Cl)C(=O)c2ccccc2C1=O)C1CCCCC1	0	68	0	36	0	0
O=C(C[C@H]1C[C@H]2c3cc(NC(=O)C4CCC4)ccc3O[C@H]2[C@@H](CO)O1)NCc1ccc(-c2ccccc2)cc1	0	0	0	0	-	0
Cc1cc(-c2nnc(SCC(=O)Nc3nc(-c4ccc(Cl)cc4)cs3)o2)no1	0	0	-33.2	0	0	0
O=C(CCc1c[nH]c2ccccc12)N1CCN(c2ccc(O)cc2)CC1	0	0	-29.1	0	0	0
CCCN1[C@H](CO)[C@H](c2ccc(C3=CCCCC3)cc2)[C@@H]1CNS(C)(=O)=O	0	0	0	0	0	80.3
COc1ccc2c(CC(=O)Nc3ccccc3N3CCOCC3)coc2c1	0	-	-27	0	0	0
COc1ccc(S(=O)(=O)N(C)C[C@H]2Oc3ccc(NS(=O)(=O)c4c(C)noc4C)cc3C(=O)N([C@H](C)CO)C[C@@H]2C)cc1	0	0	0	0	0	0
CCC(=O)Nc1ccc2c(c1)OC[C@H](C)N(Cc1cncnc1)C[C@@H](C)[C@@H](OC)CN(C)C2=O	0	0	0	0	0	0
COc1ccc(S(=O)(=O)N(C)C[C@@H]2OCCCC[C@@H](C)Oc3ccc(NS(=O)(=O)c4ccc(C)cc4)cc3C(=O)N([C@@H](C)CO)C[C@@H]2C)cc1	0	0	0	0	23	0
Cc1ccc(CNC(=O)C2CCC(=O)N2Cc2ccc(F)cc2)cc1 (centres undefined)	0	0	0	0	0	0
O=C(Nc1ccc2c(c1)OCO2)N1C[C@@H]2N[C@H](C1)C2c1ccc(C=Cc2ccccc2)cc1 (some centres undefined)	56.3!	0	0	0	17.0!	0
CCOC(=O)CN(C(=O)CSc1nnc(C)n1-c1ccccc1)c1ccccc1	-	0	0	-	0	0
CN(C)c1ccc(C=C2C=CC=C2)cc1	0	0	0	0	-	0
Cc1nn(C)cc1NC(=O)C[C@H]1CC[C@H]2[C@H](COc3ccc(NC(=O)C4CCC4)cc3C(=O)N2C)O1	-	-	0	0	-	-
